Values belong to the compound of their own block, whether it stands above or below them. Calls of active or inactive are those of the source. The calls are words filed in the database; no cut-off is given here.
Tests used:
Trypanosoma cruzi [1] = assay: Antitrypanosomal activity against Trypanosoma cruzi Tulahuen 2 epimastigotes assessed as parasite growth inhibition after 5 days; format: functional, organism-based
Summary of the method: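 Tulahuen 2 epimastigotes grown at 28 °C in BHI-tryptose with 5% foetal calf serum. Late-log cells seeded at 3×10⁶/mL in 24-well plates with compound from DMSO stock (final DMSO ≤0.8%; control 0.8% DMSO). A610 read at day 0 and day 5. Growth inhibition calculated from the corrected absorbance ratio to control; IC50 is the concentration giving 50% of the control ratio.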

Trypanosoma cruzi [2] = assay: Antitrypanosomal activity against Trypanosoma cruzi CL Brener epimastigotes assessed as parasite viability after 5 days by MTT assay; format: functional, organism-based; conditions: 120 h
Summary of the method: (§1)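 Promastigotes (L. braziliensis, L. pifanoi) grown at 28 °C in axenic RPMI with 5% FBS. T. cruzi CL Brener epimastigotes grown in BHI-tryptose with 5% foetal serum. 24-well plates, 1 mL/well, seeded from exponential-phase culture. Compounds in DMSO, added at several concentrations (0.5–50.0) and kept 5 days. Then MTT 0.4 mg/mL for 3 h at 37 °C. Formazan dissolved in DMSO, OD595 read. Triplicate per concentration, six growth controls. Cytotoxicity % calculated against growth and medium blanks, IC50 derived.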

J774 = assay: Cytotoxicity against mouse J774 macrophages after 48 hrs by MTT assay; format: cell-based
Summary of the method: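 Exposed to compounds (1.0–400.0) for 48 h, washed with PBS, then MTT 0.4 mg/mL for 3 h. Formazan dissolved in DMSO, OD595 read. Triplicate per concentration, six growth controls. % cytotoxicity calculated against blanks.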

[3] = Selectivity index, ratio of IC50 for mouse J774 macrophages to IC50 for Trypanosoma cruzi Tulahuen 2 epimastigotes
Trypanosoma cruzi [4] = assay: Induction of free radical production Trypanosoma cruzi microsomal fraction at 1 mM using DMPO and FXN spin trapping by ESR spectroscopic analysis; format: functional; conditions: Microsome
Summary of the method: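 T. cruzi microsomal fraction at 4 mg protein/mL, in 20 mM phosphate buffer pH 7.4 with 1 mM NADPH, 1 mM EDTA and 100 mM DMPO or FXN spin trap. Compound added at 1 mM final, dissolved in spectroscopy-grade DMF. Radical adducts detected by ESR.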

Leishmania braziliensis [5] = assay: Antileishmanial activity against Leishmania braziliensis MHOM/BR/00/LTB300 promastigotes assessed as parasite viability after 5 days by MTT assay; format: functional, organism-based; conditions: MHOM/BR/00/LTB300, 120 h; summary of the method: as §1
Leishmania pifanoi = assay: Antileishmanial activity against Leishmania pifanoi MHOM/VE/57/LV135 promastigotes assessed as parasite viability after 5 days by MTT assay; format: functional, organism-based; conditions: MHOM/VE/57/LV135, 120 h; summary of the method: as §1
Trypanosoma cruzi [6] = assay: Antitrypanosomal activity against Trypanosoma cruzi epimastigotes; format: functional, organism-based
Trypanosoma cruzi [7] = assay: Inhibition of Trypanosoma cruzi Tulahuen 2 mitochondrial dehydrogenase at 20 uM after 120 mins by MTT assay relative to control
Summary of the method: (§2)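 10⁶ parasites/well (T. cruzi Tulahuen 2 or Y epimastigotes, or L. braziliensis LTB300 promastigotes) in 500 µL medium with 20 µM compound, at 28 °C for up to 240 min; untreated duplicate wells served as time-matched controls. MTT (5 mg/mL stock in PBS) added for 2 h, stopped with acidic isopropanol, A570 read. Activity expressed as % of untreated parasites.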

Trypanosoma cruzi [8] = assay: Inhibition of Trypanosoma cruzi Y mitochondrial dehydrogenase at 20 uM after 120 mins by MTT assay relative to control; summary of the method: as §2
Leishmania braziliensis [9] = assay: Inhibition of Leishmania braziliensis MHOM/BR/00/LTB300 promastigotes mitochondrial dehydrogenase at 20 uM by MTT assay relative to control; conditions: TDE = time-dependent effect; summary of the method: as §2
[10] = molecular target: Cruzipain (Trypanosoma cruzi) (UniProt P25779); assay: Inhibition of Trypanosoma cruzi cruzipain at 25 uM
Cruzipain (Trypanosoma cruzi), sequence (P25779 123-467 limits assumed): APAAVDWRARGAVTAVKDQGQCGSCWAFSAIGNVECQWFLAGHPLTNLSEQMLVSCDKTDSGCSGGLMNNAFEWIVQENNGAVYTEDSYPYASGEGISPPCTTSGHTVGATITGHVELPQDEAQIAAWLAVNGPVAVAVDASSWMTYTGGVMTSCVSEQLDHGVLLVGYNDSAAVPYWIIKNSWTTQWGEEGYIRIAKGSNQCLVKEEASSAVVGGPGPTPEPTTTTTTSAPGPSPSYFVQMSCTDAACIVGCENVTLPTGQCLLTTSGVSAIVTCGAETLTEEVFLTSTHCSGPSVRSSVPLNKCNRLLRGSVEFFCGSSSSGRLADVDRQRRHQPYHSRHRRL

[11] = molecular target: Cruzipain (Trypanosoma cruzi) (UniProt P25779); assay: Inhibition of Trypanosoma cruzi cruzipain at 50 uM
[12] = molecular target: Cruzipain (Trypanosoma cruzi) (UniProt P25779); assay: Inhibition of Trypanosoma cruzi cruzipain at 100 uM
[13] = Trypanosoma cruzi, Tulahuen 2, 120 h

SMILES: Cc1ccc(S(=O)(=O)/C=C/c2ccc3no[n+]([O-])c3c2)cc1
IC50 (Trypanosoma cruzi [1]; [13]): 4.3 µM | IC50 (Trypanosoma cruzi [2]): 9.6 µM | IC50 (J774; Mus musculus, J774, 48 h): 8 µM | Selectivity Index [3]: 1.1

SMILES: Cc1ccc([S+]([O-])/C=C\c2ccc3no[n+]([O-])c3c2)cc1 (configuration not stated)
IC50 (Trypanosoma cruzi [1]; [13]): 6.7 µM | IC50 (Trypanosoma cruzi [2]): 8.4 µM

SMILES: O=S(=O)(/C=C/c1ccc2no[n+]([O-])c2c1)c1ccc(F)cc1
IC50 (Trypanosoma cruzi [1]; [13]): 7.5 µM | IC50 (Trypanosoma cruzi [2]): 6.3 µM | Activity (Trypanosoma cruzi [4]): Active

SMILES: O=C(/C=C/c1ccc2no[n+]([O-])c2c1)c1ccc(Cl)cc1
IC50 (Trypanosoma cruzi [1]; [13]): 25 µM | IC50 (J774; Mus musculus, J774, 48 h): 28 µM | Selectivity Index [3]: 1.1

SMILES: O=S(=O)(/C=C\c1ccc2no[n+]([O-])c2c1)c1ccc(F)cc1
IC50 (Trypanosoma cruzi [1]; [13]): 2.7 µM | IC50 (Trypanosoma cruzi [2]): 2.9 µM | inhibition [10]: 0% | inhibition [11]: 0% | inhibition [12]: 0% | Activity (Trypanosoma cruzi [4]): Active

SMILES: [O-][n+]1onc2ccc(/C=C/[S+]([O-])c3ccc(F)cc3)cc21 (configuration not stated)
IC50 (Trypanosoma cruzi [1]; [13]): 4.5 µM | IC50 (Trypanosoma cruzi [2]): 6.2 µM

SMILES: [O-][n+]1onc2ccc(/C=C/c3ccccc3)cc21
IC50 (Trypanosoma cruzi [6]): 10.7 µM

SMILES: O=S(=O)(C=Cc1ccc2no[n+]([O-])c2c1)c1ccc(F)cc1
inhibition (Trypanosoma cruzi [7]): 17.6%

SMILES: O=S(=O)(/C=C/c1ccc2no[n+]([O-])c2c1)c1ccccc1 (stereo in doubt; 25)
IC50 (J774; j774): 78 µM | Selectivity Index [3]: 3.1

SMILES: [O-][n+]1onc2ccc(C=CSc3ccccc3)cc21
IC50 (J774; Mus musculus, J774, 48 h): 30 µM | inhibition (Trypanosoma cruzi [7]): 14.5% | Selectivity Index [3]: 10

SMILES: O=C(/C=C/c1ccc2no[n+]([O-])c2c1)c1ccc([N+](=O)[O-])cc1
IC50 (Trypanosoma cruzi [1]; [13]): 2.4 µM | IC50 (J774; Mus musculus, J774, 48 h): 32 µM | Selectivity Index [3]: 13.3

SMILES: O=S(=O)(/C=C\c1ccc2no[n+]([O-])c2c1)c1ccc(Cl)cc1
IC50 (Trypanosoma cruzi [1]; [13]): 1.3 µM | IC50 (Trypanosoma cruzi [2]): 2.3 µM

SMILES: [O-][n+]1onc2ccc(/C=C\c3ccccc3)cc21
IC50 (Trypanosoma cruzi [6]): 7 µM

SMILES: O=C(/C=C/c1ccc2no[n+]([O-])c2c1)c1ccccc1
IC50 (Trypanosoma cruzi [1]; [13]): 5 µM | IC50 (J774; Mus musculus, J774, 48 h): 47 µM | inhibition [10]: 0% | inhibition [11]: 0% | inhibition [12]: 0% | inhibition (Trypanosoma cruzi [7]): 21.8% | Selectivity Index [3]: 9.4

SMILES: O=C(/C=C/c1ccc2nonc2c1)c1ccc(Cl)cc1
IC50 (Trypanosoma cruzi [1]; [13]): > 100 µM | IC50 (J774; Mus musculus, J774, 48 h): 251 µM | Selectivity Index [3]: <2.5

SMILES: Cc1ccc(S/C=C\c2ccc3no[n+]([O-])c3c2)cc1
IC50 (Trypanosoma cruzi [1]; [13]): 4.2 µM | IC50 (Trypanosoma cruzi [2]): 4.1 µM

SMILES: [O-][n+]1onc2ccc(/C=C/[S+]([O-])c3ccccc3)cc21 (stereo in doubt; 24)
IC50 (J774; j774): > 400 µM | Selectivity Index [3]: >10

SMILES: O=S(=O)(/C=C/c1ccc2no[n+]([O-])c2c1)c1ccc(Cl)cc1
IC50 (Trypanosoma cruzi [1]; [13]): 4.8 µM | IC50 (Trypanosoma cruzi [2]): 4.8 µM

SMILES: Cc1ccc(S/C=C/c2ccc3no[n+]([O-])c3c2)cc1
IC50 (Trypanosoma cruzi [1]; [13]): 1.9 µM | IC50 (Trypanosoma cruzi [2]): 4.7 µM

SMILES: [O-][n+]1onc2ccc(/C=C\Sc3ccc(Cl)cc3)cc21
IC50 (Trypanosoma cruzi [1]; [13]): 4.2 µM | IC50 (Trypanosoma cruzi [2]): 2.8 µM

SMILES: [O-][n+]1onc2ccc(/C=C\[S+]([O-])c3ccc(Cl)cc3)cc21 (configuration not stated)
IC50 (Trypanosoma cruzi [1]; [13]): 2.7 µM | IC50 (Trypanosoma cruzi [2]): 4.7 µM | IC50 (J774; Mus musculus, J774, 48 h): 10 µM | Selectivity Index [3]: 6.3

SMILES: O=S(=O)(/C=C/c1ccc2no[n+]([O-])c2c1)c1ccccc1 (stereo in doubt; 4E) [listing 1 of 2 here]
inhibition (Trypanosoma cruzi [8]): 25% | Activity (Leishmania braziliensis [9]): tde

SMILES: O=S(=O)(/C=C\c1ccc2no[n+]([O-])c2c1)c1ccccc1
IC50 (Leishmania braziliensis [5]): 10.8 µM | IC50 (J774; Mus musculus, J774, 48 h): 11 µM | IC50 (Trypanosoma cruzi [6]): 1.1 µM | Selectivity Index [3]: 10

SMILES: O=C(/C=C/c1ccc2nonc2c1)c1ccccc1
IC50 (Trypanosoma cruzi [1]; [13]): 97 µM | IC50 (J774; Mus musculus, J774, 48 h): 102 µM | Selectivity Index [3]: 1.1

SMILES: O=S(=O)(/C=C/c1ccc2no[n+]([O-])c2c1)c1ccccc1 (stereo in doubt; 4E) [listing 2 of 2 here]
IC50 (Leishmania braziliensis [5]): 21.5 µM | IC50 (J774; j774): 16 µM | IC50 (Trypanosoma cruzi [6]): 1.6 µM | Selectivity Index [3]: 10

SMILES: [O-][n+]1onc2ccc(/C=C\Sc3ccc(F)cc3)cc21
IC50 (Trypanosoma cruzi [1]; [13]): 12 µM | IC50 (Trypanosoma cruzi [2]): 5.9 µM | IC50 (Leishmania braziliensis [5]): 1.7 µM | IC50 (Leishmania pifanoi): 4.5 µM | Activity (Trypanosoma cruzi [4]): Active

More lines, main results first:

IC50 (Trypanosoma cruzi [6]): 2.6 µM
SMILES: [O-][n+]1onc2ccc(/C=C/Sc3ccccc3)cc21
IC50 (Leishmania braziliensis [5]): 1.5 µM | IC50 (Leishmania pifanoi): 4.3 µM

IC50 (Trypanosoma cruzi [1]; [13]): > 100 µM
SMILES: O=C(/C=C/c1ccc2nonc2c1)c1ccc([N+](=O)[O-])cc1
IC50 (J774; Mus musculus, J774, 48 h): 131 µM | Selectivity Index [3]: <1.3

inhibition (Trypanosoma cruzi [7]): 4%
SMILES: O=S(=O)(C=Cc1ccc2no[n+]([O-])c2c1)c1ccc(Cl)cc1

inhibition (Trypanosoma cruzi [8]): 25% | Activity (Leishmania braziliensis [9]): tde | IC50 (Trypanosoma cruzi [6]): 0.7 µM
SMILES: [O-][n+]1onc2ccc(/C=C\[S+]([O-])c3ccccc3)cc21 (configuration not stated)
IC50 (Leishmania braziliensis [5]): 4.6 µM | IC50 (J774; Mus musculus, J774, 48 h): 14 µM | Selectivity Index [3]: 20

inhibition (Trypanosoma cruzi [7]): 58.5% | Activity (Leishmania braziliensis [9]): tde | IC50 (Trypanosoma cruzi [6]): 14.6 µM
SMILES: C=CS(=O)(=O)Cc1ccc2no[n+]([O-])c2c1
IC50 (Leishmania braziliensis [5]): 16.8 µM

IC50 (Trypanosoma cruzi [1]): 4.1 µM | inhibition [12]: 13%
SMILES: COc1ccc(C(=O)/C=C/c2ccc3no[n+]([O-])c3c2)cc1 (stereo in doubt; 11)
IC50 (J774; j774): 31 µM | Selectivity Index [3]: 7.6

IC50 (Trypanosoma cruzi [1]; [13]): 5 µM | IC50 (Trypanosoma cruzi [2]): 5.5 µM
SMILES: [O-][n+]1onc2ccc(/C=C/Sc3ccc(F)cc3)cc21
IC50 (Leishmania braziliensis [5]): 4.3 µM | IC50 (Leishmania pifanoi): 4.3 µM | IC50 (J774; Mus musculus, J774, 48 h): 35 µM | Activity (Trypanosoma cruzi [4]): Active | Selectivity Index [3]: 7

IC50 (Trypanosoma cruzi [1]; [13]): 5.5 µM | IC50 (Trypanosoma cruzi [2]): 6.7 µM
SMILES: [O-][n+]1onc2ccc(/C=C/[S+]([O-])c3ccc(Cl)cc3)cc21 (configuration not stated)
IC50 (J774; Mus musculus, J774, 48 h): 18 µM | Selectivity Index [3]: 4

IC50 (Trypanosoma cruzi [1]; [13]): 4.6 µM | IC50 (Trypanosoma cruzi [2]): 6 µM
SMILES: Cc1ccc([S+]([O-])/C=C/c2ccc3no[n+]([O-])c3c2)cc1 (configuration not stated)

IC50 (Trypanosoma cruzi [1]; [13]): 3.6 µM | IC50 (Trypanosoma cruzi [2]): 5.1 µM
SMILES: Cc1ccc(S(=O)(=O)/C=C\c2ccc3no[n+]([O-])c3c2)cc1

IC50 (Trypanosoma cruzi [1]; [13]): 1.6 µM | IC50 (Trypanosoma cruzi [2]): 3.2 µM
SMILES: [O-][n+]1onc2ccc(/C=C\[S+]([O-])c3ccc(F)cc3)cc21 (configuration not stated)

IC50 (Trypanosoma cruzi [6]): 2.6 µM
SMILES: [O-][n+]1onc2ccc(/C=C/[S+]([O-])c3ccccc3)cc21 (stereo in doubt; 3E)
IC50 (Leishmania braziliensis [5]): 31.5 µM | IC50 (J774; j774): 30 µM | Selectivity Index [3]: 11.5
